One assay concerns RAW264.7. In words: Inhibition of LPS-stimulated TNFalpha production in mouse RAW264.7 cells at […] dosed simultaneously with LPS measured 24 hrs post dose by ELISA. The class given is functional. The method in brief:
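RAW 264.7 macrophages were seeded and grown for 24 h. Test agents were then added together with LPS, and cells were incubated for a further 24 h before TNF-α output was determined. Results are expressed as percent inhibition.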
A general note: An ELISA detects its analyte on a solid surface through an enzyme-linked reagent.

The test system of assay [1] is Mus musculus. Nature of the assay: Antidiabetic effect in high-fat diet fed C57BL/6J mouse obesity model assessed as reduction in plasma alanine aminotransferase level at 50 mg/kg, po dosed once daily measured after 8 weeks relative to untreated control. The class given is functional. The note with it: 1344 h. The procedure, abridged:
(§1)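 Obese C57BL/6J animals on a 60% fat diet were given 50 mg/kg orally each day (suspension in Tween 80/5% saline) or vehicle, n = 8 per group. After 8 weeks, heart blood was taken under anaesthesia and spun at 5,000 g for 15 min at 4 °C. Plasma glucose, TG, TC and ALT were measured on a biochemistry analyzer.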

Assay [2] deals with Mus musculus. In words: Antidiabetic effect in high-fat diet fed C57BL/6J mouse obesity model assessed as reduction in blood glucose at 50 mg/kg, po dosed once daily measured after 8 weeks relative to untreated control. More on the design: dose 50 mg/kg. Type of assay: functional, organism-based. The method in brief:
as §1

For assay [3], the system named is Mus musculus. In words: Antidiabetic effect in high-fat diet fed C57BL/6J mouse obesity model assessed as reduction in plasma total cholesterol level at 50 mg/kg, po dosed once daily measured after 8 weeks relative to untreated control. The class given is functional. The note with it: 1344 h. The procedure, abridged:
as §1

The subject of assay [4] is Mus musculus. Nature of the assay: Antidiabetic effect in high-fat diet fed C57BL/6J mouse obesity model assessed as reduction in plasma triglyceride level at 50 mg/kg, po dosed once daily measured after 8 weeks relative to untreated control. The class given is functional. To be noted: 1344 h. The procedure, abridged:
as §1

For assay [5], the target named is Fatty acid-binding protein, adipocyte (Mus musculus) (UniProt P04117). In words: Inhibition of mouse ap2 by fluorescent 1,8-anilino-8-naphthalene sulfonate assay. To be noted: read-out: Ki(app).
Chain of Fatty acid-binding protein, adipocyte (Mus musculus) (P04117 whole entry, looked up): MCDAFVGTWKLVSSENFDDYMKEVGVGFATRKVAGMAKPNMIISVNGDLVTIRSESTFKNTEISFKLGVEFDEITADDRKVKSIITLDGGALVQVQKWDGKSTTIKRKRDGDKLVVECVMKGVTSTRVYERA
The subject of assay [6] is Mus musculus. In words: Effect on food intake in high-fat diet fed C57BL/6J mouse obesity model at 50 mg/kg, po dosed once daily measured after 8 weeks relative to untreated control. Type of assay: functional, organism-based. More on the design: dose 50 mg/kg. The method in brief:
(§2)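 C57BL/6J animals were kept on a 60% fat diet, or on normal food, for 8 weeks. High-fat groups were dosed orally at 50 mg/kg once daily (suspension in Tween 80/5% saline) or given vehicle, n = 8 per group. Body weight and food intake were followed over the study period.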

The test system of assay [7] is Mus musculus. Nature of the assay: Antidiabetic effect in high-fat diet fed C57BL/6J mouse obesity model assessed as improvement in glucose metabolism level at 50 mg/kg, po dosed once daily measured after 8 weeks by glucose tolerance test. Type of assay: functional, organism-based. More on the design: dose 50 mg/kg. The procedure, abridged: (§3)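 Diet-induced obese C57BL/6J animals were fed a 60% fat diet for 8 weeks, then dosed orally with 50 mg/kg daily (suspension in Tween 80 and 5% saline) or vehicle, n = 8 per group. After a 12 h fast they received either an oral glucose load of 0.5 g/kg (5% glucose) or ip insulin at 2 U/Kg in saline. Blood glucose was read by glucose meter at 0, 15, 30, 60, 90 and 120 min.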

Assay [8] concerns Mus musculus. In words: Antidiabetic effect in high-fat diet fed C57BL/6J mouse obesity model assessed as increase in insulin sensitivity level at 50 mg/kg, po dosed once daily measured after 8 weeks by insulin tolerance test. Type of assay: functional, organism-based. Also noted: dose 50 mg/kg. The method in brief: as §3
Assay [9] has as its system Mus musculus. Nature of the assay: Antidiabetic effect in high-fat diet fed C57BL/6J mouse obesity model assessed as reduction in liver fat deposition at 50 mg/kg, po dosed once daily measured after 8 weeks by H&E staining. Also noted: dose 50 mg/kg. Type of assay: functional, organism-based. The method in brief:
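Livers came from high-fat-fed C57BL/6J animals that had 8 weeks of daily oral dosing at 50 mg/kg or vehicle. Tissue was fixed in 4% buffered formalin, embedded in paraffin or OCT, and serially sectioned. Sections were stained with H&E to assess fat deposition.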

In assay [10] the test system is Mus musculus. In words: Antidiabetic effect in high-fat diet fed C57BL/6J mouse obesity model assessed as weight gain incidence at 50 mg/kg, po dosed once daily measured after 8 weeks relative to untreated control. The class given is functional. The method in brief:
as §2

pKi: −log10 of the molar value. Activity calls are given as the source filed them. The calls are words filed in the database; no cut-off is given here.

As for `Cc1ccc(-c2csc(NC(=O)CCC(=O)O)n2)cc1`, the “inhibition (INH)” value in the assay with RAW264.7 was 36.67%.

Regarding `N#Cc1ccc(Cn2cc(/C=C/C(=O)O)c3ccccc32)cc1`, in the assay with RAW264.7, the “inhibition (INH)” value is recorded as 31.46%.

Regarding `O=C(O)CCC(=O)Nc1nc(-c2ccc(Cl)cc2Cl)cs1`, the “inhibition (INH)” value in the assay on RAW264.7 amounted to 35.15%.

For `Cc1ccccc1Cn1cc(/C=C/C(=O)O)c2ccccc21`, in the assay with RAW264.7, the inhibition entry was “inactive”.

Take `O=C(O)CCC(=O)Nc1nc(-c2ccc3ccccc3c2)cs1`: in the assay with RAW264.7, the “inhibition (INH)” value was 58.75%.

As for `O=C(O)/C=C/c1cn(Cc2ccccc2F)c2ccccc12`, the values for the inhibition in vivo at 50 mg/kg with Mus musculus [1], in the assay with Mus musculus [3] and in the assay with Mus musculus [4] were 26.7%, 38.5% and 27.1%, respectively. The outcome with Mus musculus [2], in the assay on Mus musculus [7], in the assay with Mus musculus [8] and in the assay with Mus musculus [9] was Active. Besides, the pKi (commonly the negative decadic logarithm of the Ki, by convention in mol/L) in assay [5] is 7.48. Also, the result in the assay with Mus musculus [6] was inactive. Also, the Activity in the assay with Mus musculus [10] came to 21.18%. The “inhibition (INH)” value in the assay with RAW264.7 came out at 95.47%.

On to `COc1ccc2c(c1)c(/C=C/C(=O)O)cn2Cc1cccc(F)c1`, for which, in the assay with RAW264.7, the inhibition result was “inactive”.

In the case of `COc1ccc2c(c1)c(/C=C/C(=O)O)cn2Cc1ccccc1F`, the “inhibition (INH)” value in the assay on RAW264.7 was found to be 86.67%.

In the case of `O=C(O)CCC(=O)Nc1nc(-c2ccc(Cl)c(Cl)c2)cs1`, the “inhibition (INH)” value in the assay with RAW264.7 came to 12.38%.

Regarding `O=C(O)CCC(=O)Nc1nc(-c2ccccc2Cl)cs1`, in the assay on RAW264.7, the “inhibition (INH)” value was found to be 8.56%.

As for `O=C(O)CCC(=O)Nc1nc(-c2ccc(C(F)(F)F)cc2)cs1`, in the assay on RAW264.7, the “inhibition (INH)” value is given as 12.15%.

In the case of `O=C(O)/C=C/c1cn(Cc2cccc(F)c2)c2ccccc12`, the “inhibition (INH)” value with RAW264.7 amounted to 36.36%.

As to `Cc1ccccc1Cn1cc(CC(=O)O)c2ccccc21`, the “inhibition (INH)” value in the assay with RAW264.7 amounted to 14.29%.

For the molecule `O=C(O)CCC(=O)Nc1nc(-c2ccc(F)cc2)cs1`, the “inhibition (INH)” value in the assay on RAW264.7 came out at 27.24%.

As to `O=C(O)Cc1cn(Cc2cccc(F)c2)c2ccccc12`, in the assay on RAW264.7, the inhibition result is “inactive”.

Turning to `Cc1ccc2c(c1)c(/C=C/C(=O)O)cn2Cc1cccc(F)c1`, in the assay with RAW264.7, the inhibition result was “inactive”.

Regarding `COc1ccc(-c2csc(NC(=O)CCC(=O)O)n2)cc1`, in the assay with RAW264.7, the inhibition result is “inactive”.

With `O=C(O)CCC(=O)Nc1nc(-c2ccc(Cl)cc2)cs1`, the “inhibition (INH)” value in the assay on RAW264.7 is on record as 41.22%.

As to `O=C(O)CSCC(=O)Nc1nc(-c2ccc(F)cc2)cs1`, the “inhibition (INH)” value in the assay with RAW264.7 is reported as 18.19%.

In the case of `O=C(O)Cc1cn(Cc2ccc(F)cc2)c2ccccc12`, the “inhibition (INH)” value in the assay with RAW264.7 turned out to be 92.24%.

Regarding `CC(C)(C)c1ccc(Cn2cc(/C=C/C(=O)O)c3ccccc32)cc1`, the “inhibition (INH)” value with RAW264.7 was found to be 50.18%.

On to `Cc1c(/C=C/C(=O)O)c2ccccc2n1Cc1cccc(F)c1`, for which, in the assay on RAW264.7, the inhibition entry is “inactive”.

For `O=C(O)/C=C/c1cn(Cc2ccc([N+](=O)[O-])cc2)c2ccccc12`, the “inhibition (INH)” value with RAW264.7 was 32.34%.

Take `COc1ccc2c(c1)c(/C=C/C(=O)O)cn2Cc1ccc(F)cc1`: the “inhibition (INH)” value with RAW264.7 came out at 94.28%.

On to `Cc1ccc2c(c1)c(/C=C/C(=O)O)cn2Cc1ccccc1F`, for which the “inhibition (INH)” value with RAW264.7 amounted to 11.18%.

Regarding `Cc1sc(NC(=O)CCC(=O)O)nc1-c1ccc(Cl)cc1`, in the assay with RAW264.7, the “inhibition (INH)” value is recorded as 27.14%.

As for `O=C(O)Cc1cn(Cc2ccccc2)c2ccccc12`, the “inhibition (INH)” value in the assay on RAW264.7 came to 52.17%.

In the case of `O=C(O)CSCC(=O)Nc1nc(-c2ccc(Cl)cc2)cs1`, the “inhibition (INH)” value with RAW264.7 is 23.45%.

For the molecule `O=C(O)/C=C/c1cn(Cc2ccccc2)c2ccccc12`, in the assay on RAW264.7, the “inhibition (INH)” value was 18.17%.

As for `O=C(O)CCC(=O)Nc1nc(-c2ccc(F)c(F)c2)cs1`, the “inhibition (INH)” value in the assay with RAW264.7 is 92.45%.

For the molecule `O=C(O)Cc1cn(Cc2ccccc2F)c2ccccc12`, the “inhibition (INH)” value with RAW264.7 was determined as 24.72%.

Regarding `Cc1ccc(Cn2cc(/C=C/C(=O)O)c3ccccc32)cc1`, in the assay with RAW264.7, the “inhibition (INH)” value came to 66.56%.

As for `O=C(O)/C=C/c1cn(Cc2cccc3ccccc23)c2ccccc12`, the “inhibition (INH)” value in the assay with RAW264.7 is reported as 93.28%.

With `CC(C)c1ccc(Cn2cc(/C=C/C(=O)O)c3ccccc32)cc1`, the “inhibition (INH)” value with RAW264.7 was determined as 92.24%.

As for `Cc1sc(NC(=O)CCC(=O)O)nc1-c1ccccc1`, the “inhibition (INH)” value in the assay on RAW264.7 is recorded as 25.23%.

On to `O=C(O)CSCC(=O)Nc1nc(-c2ccc(C(F)(F)F)cc2)cs1`, for which the “inhibition (INH)” value in the assay on RAW264.7 was 37.26%.

`Cc1c(/C=C/C(=O)O)c2ccccc2n1Cc1ccccc1F`: in the assay on RAW264.7, the “inhibition (INH)” value is listed as 93.27%.

On to `CCc1c(-c2ccccc2)c(-c2ccccc2)nn1-c1ccccc1-c1cccc(OCC(=O)O)c1`, for which, in the assay on RAW264.7, the “inhibition (INH)” value came to 85.13%.

Consider `O=C(O)/C=C/c1cn(Cc2ccc(F)cc2)c2ccccc12`, for which the “inhibition (INH)” value in the assay with RAW264.7 came to 86.78%.

On to `O=C(O)CSCC(=O)Nc1nc(-c2ccc([N+](=O)[O-])cc2)cs1`, for which the “inhibition (INH)” value in the assay with RAW264.7 is given as 43.24%.
